From PubChem
A selection: hits, their analogues and other compounds. The true share with any hit is near 1.6%.
Diaphorase act – counter-screen for diaphorase-based assays: diaphorase activators and chemical reducers; Diaphorase/resazurin coupled assay, resorufin fluorescence, 16 min; hits give high values; 1 = vehicle wells, 0 = NADH-free wells; activation factor at 20 µM; 190,000 tested, 0.005% active; AID 1229;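 active = diaphorase activity raised at least twofold by the compound at 20 µM; inactive = activation factor below 2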
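Test system: Clostridium kluyveri diaphorase, purified enzyme; input: enzyme 0.07 U/mL final; buffer or medium: 50 mM HEPES pH 7.4 with 4.542 mM MgCl2, 0.005% Tween 20; also added: 0.114 mM NADH and 0.1 mM resazurin, final amounts; schedule: 16 min enzyme reaction, ambient temperature; technique: fluorescence of resorufin, 544 nm excitation, 590 nm emission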
ABCB1 block – inhibitors of human ABCB1 transporter, ABCG2 counter-screen; 190,000 tested, 0.067% active; inhibition, % at 6.6 µM; P08183; CCRF-Adr cells, JC-1 efflux, flow cytometry; in the data active = inhibition above about 40%;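 note: 0% = vehicle and 100% = reference inhibitor; higher value means more JC-1 retained so stronger ABCB1 efflux block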
ABCG2 inh – blocks JC-1 efflux by human ABCG2 transporter. IgMXP3 cells, flow cytometry. inhibition, % at 6.6 µM. AID 1325. 190,000 tested, 0.1% active;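 active = inhibition above 80%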;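 note: 0% = DMSO and 100% = nicardipine control wells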
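test system = two drug-resistant human cell lines, ABCG2 and ABCB1 | amount = 3 million cells/mL final, two lines in 1:1 ratio | reagent = JC-1 transporter substrate | doses = one concentration, 6.6 µM final | incubation = 10 min at 25 °C | signal = flow cytometric JC-1 green MFI at 530 nm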
Efa HMGR inh – E. faecalis class II HMG-CoA reductase inhibition | 190,000 tested, 0.41% active | purified E. faecalis HMGR, NADPH absorbance 340 nm kinetic | AID 1066 | inhibition, % at 10 µM;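 active = inhibition above a set limit, the median over all tested compounds plus 3 SD, cut at about 9.5% in these data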;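 note: enzyme runs in reverse so mevalonate oxidation gives rising NADPH absorbance; 0% = complete reaction with DMSO and 100% = background rate lacking mevalonate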
Diaph inh CS – inhibits diaphorase or chemically oxidizes, flagging diaphorase assay artifacts; diaphorase resazurin-to-resorufin fluorescence, NADH, 16 min; bacterial (C. kluyveri) enzyme, not human; inhibition, % at 20 µM; 190,000 tested, 0.69% active; AID 1217;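 active = primary screen inhibition at 20 µM above a set limit, cut at about 50% in these data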;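 note: plate controls were DMSO with full reaction for no effect and wells lacking NADH for full effect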
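Test system: diaphorase enzyme from Clostridium kluyveri; amount: diaphorase at 0.14 U/mL in enzyme working solution; detection: fluorescence of resorufin formed from resazurin, Ex 544/Em 590 nm; times: reaction incubation of 16 min at room temperature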
p47phox inh – blocks human p47phox regulatory protein of NADPH oxidases; P14598; p47phox/p22phox peptide binding, fluorescence polarization, 2 h; inhibition, % at 24.7 µM; 220,000 tested, 0.53% active; AID 1274;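 active = inhibition above about 30%, limit read from the data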;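 note: 0% = p47phox with labelled peptide and 100% = labelled peptide alone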
Active calls of the source: *; / = no result shown; + = active, no number; ! = not active in a repeat.

SMILES	Diaphorase act	ABCB1 block	ABCG2 inh	Efa HMGR inh	Diaph inh CS	p47phox inh
CCOc1ccc(-n2c(SCC(=O)Nc3ccc(Br)cc3)nc3n[nH]c(C)c3c2=N)cc1	0.9	0	0	4	8	41*
CC(C)C(c1nnnn1Cc1ccc(F)cc1)N1CCN(c2ccc(O)cc2)CC1 (stereo unspecified)	0.4	0	2	4	62*	6
CC1CCN(c2ccc(C(=O)O)cc2NS(=O)(=O)c2ccc(Br)cc2)CC1	0.8	0	-1	2	16	-5
COc1ccc(S(=O)(=O)N(NC2=NS(=O)(=O)c3ccccc32)C(=O)C(C)C)cc1	1	0	-1	11*	4	-2
O=c1oc2ccccc2c(Nc2ccccc2O)c1[N+](=O)[O-]	0.4	1	6	-1	58*	1
Cc1ccc(C)c(N(CC(=O)N/N=C/c2ccc(-c3ccc([N+](=O)[O-])cc3)o2)S(=O)(=O)c2ccccc2)c1	0.9	0	22	-1	15	-68
OCC1(CO)COC2(CCCC2)N1	1	0	1	-3	2	62*!
COc1ccc2nc(NC(=O)c3ccc(-n4nc(C)cc4C)cc3)sc2c1	0.9	0	-1	-11	6	-3
Cc1cc(C)nc(/N=c2/ssnc2Cl)c1	0.7	0	9	12*	25	-1
Cc1cccc(S(=O)(=O)Nc2ccc(-c3cn4ccccc4n3)cc2)c1	0.8	1	17	14*	16	-20
CCN1C(=O)CC(C(=O)NCCc2ccc(S(N)(=O)=O)cc2)SC1=Nc1ccc(OC)cc1 (stereo unspecified)	1	0	1	2	4	-7
Nn1c(SCC(=O)Nc2ccc3c(c2)OCO3)nnc1C1CC1	1	0	-2	0	3	-14
COc1ccc2oc(C(=O)CCC(=O)O)c(N)c2c1	0.8	-1	0	1	16	-3
COc1cccc(C2CC(=O)N3CN(c4cccc(Cl)c4C)CSC3=C2C#N)c1OC (stereo unspecified)	0.5	0	-1	-7	51*	-1
CCCCc1ccc(-c2csc(/C(C#N)=C\c3ccc(C)o3)n2)cc1	0.7	0	-1	1	26	-51
CCC(C)(C)NC(=O)C1CCCN1C(=O)NC1CCCCC1 (stereo unspecified)	1	1	5	-1	-3	-7
Cc1ccc(C)c2[nH]c(=O)c(C(c3nnnn3Cc3ccco3)N3CCc4ccccc4C3)cc12 (stereo unspecified)	0.4	-1	-2	1	57*	-89
COc1ccc(C(=O)C(OC(=O)c2ccc(C)c(NC(C)=O)c2)c2ccccc2)cc1 (stereo unspecified)	0.7	1	4	-7	25	-3
COc1ccc(CCNC(=O)COc2ccc(-c3ccc(C#N)cc3)cc2)cc1	0.9	0	10	1	7	8
Nc1nonc1C(=O)NCCNCc1ccccc1	1	0	10	-6	5	-6
CC(C)n1c(SCC(=O)N2c3ccccc3Sc3ccccc32)nc2c1c(=O)n(C)c(=O)n2C	0.2	-1	-3	-3	76*	-4
COc1cccc(OCC(O)CN2CCN(CCN3C(=O)c4cccc5cccc(c45)C3=O)CC2)c1 (stereo unspecified)	1	4	9	0	-5	8
COc1ccc(OC)c(CC(NC(C)=O)C(=O)NC2CCN(c3cc(C)nc4ncnn34)CC2)c1 (stereo unspecified)	0.9	0	2	9.7*	10	-12
CCOc1ccc(OCC)c(NC(=O)CN2CCN(c3cccc(C)c3)C(C)C2)c1 (stereo unspecified)	0.8	2	9	2	24	1
CCOC(=O)C1=C(Cc2ccc(C)cc2)C(=O)c2ccccc2C1=O	0.6	1	1	2	40	30
O=C(NCC1CCCO1)c1ccc(COc2ccc(Br)cc2)cc1 (stereo unspecified)	0.9	0	4	-5	14	4
CCC1CC(C)(C(=O)Nc2ccc(S(N)(=O)=O)cc2)OC1=O (stereo unspecified)	1.1	0	0	-11	-14	+
COc1ccc(CC2(CO)CCN(Cc3cccc4nccnc34)CC2)cc1	1	5	11	1	-4	-8
O=C(Cc1cccs1)N(Cc1ccco1)C1(C(=O)NC2CCCCC2)CCCCC1	1.1	1	2	0	-5	43*
CCOC(=O)N1CCN(C(=O)c2ccc3c(=O)n(-c4ccccc4F)c(=S)[nH]c3c2)CC1	0.5	-1	1	3	50*	1
